The test system of one test is Vero. Nature of the test: Antiproliferative activity against African green monkey Vero cells by MTT assay. The format is cell-based. The conditions noted are these: Chlorocebus sabaeus. Summed up:
(§1)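 Antiproliferative MTT (microculture tetrazolium) assay run by a previously reported protocol, giving IC50 values. Cell lines came from ATCC: HeLaS3 cervix adenocarcinoma (CCL-2.2), A549 lung carcinoma (CCL-185), HT-29 colorectal adenocarcinoma (HTB-38), and nontumorigenic normal African green monkey kidney Vero (CCL-81).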

A further test relates to A549. Put plainly: Antiproliferative activity against human A549 cells by MTT assay. The format is functional, cell-based. Summed up: as §1
For another test, the system named is HT-29. Put plainly: Antiproliferative activity against human HT-29 cells by MTT assay. The format is functional, cell-based. The essentials: as §1
In a further test the test system is HeLa S3. Nature of the test: Antiproliferative activity against human HeLaS3 cells by MTT assay. The format is functional, cell-based. Summed up: as §1

pIC50: −log10 of the molar value.

`CO[C@H]1[C@@H](O)[C@H](O[C@H]2CC[C@@]3(C)[C@H](CC[C@@H]4[C@@H]3CC[C@]3(C)[C@@H](C5=CC(=O)OC5)[C@@H](OC(C)=O)C[C@]43O)C2)O[C@@H](C)[C@@H]1O[C@@H]1O[C@H](CO[C@@H]2O[C@H](CO)[C@@H](O)[C@H](O)[C@H]2O)[C@@H](O)[C@H](O)[C@H]1O`: the pIC50 – broadly, the negative decadic logarithm of the IC50, by convention in mol/L – in the test on Vero is 5.32; with A549, 6.22; in the test with HT-29, 5.85; in the test on HeLa S3 it was 6.40.
On the same counts, the results for `CO[C@H]1[C@@H](O[C@@H]2O[C@H](CO)[C@@H](O)[C@H](O)[C@H]2O)[C@H](C)O[C@@H](O[C@H]2CC[C@@]3(C)[C@H](CC[C@@H]4[C@@H]3CC[C@]3(C)[C@@H](C5=CC(=O)OC5)[C@@H](OC(C)=O)C[C@]43O)C2)[C@@H]1OC(C)=O` are 5.66, 6.22, 6.22 and 6.40.
In the case of `COc1cc([C@@H]2c3cc4c(cc3[C@@H](O[C@@H]3O[C@@H]5CO[C@@H](C)O[C@H]5[C@H](O)[C@H]3O)[C@H]3COC(=O)[C@H]23)OCO4)cc(OC)c1O` [ETOPOSIDE], the pIC50 in the test with Vero was under 5.00; in the test on A549, under 5.00; in the test with HT-29, 5.12; in the test on HeLa S3 it was 6.30.
On to `CO[C@H]1[C@@H](O)[C@H](O[C@H]2CC[C@@]3(C)[C@H](CC[C@@H]4[C@@H]3CC[C@]3(C)C(C5=CC(=O)OC5)=CC[C@]43O)C2)O[C@@H](C)[C@@H]1O[C@@H]1O[C@H](CO)[C@@H](O)[C@H](O)[C@H]1O`, for which the negative logarithm of the IC50 (pIC50) with Vero was 5.60; with A549, 6.52; in the test on HT-29 it was 6.10; with HeLa S3, 6.15.
With `CO[C@@H]1[C@@H](O[C@@H]2O[C@H](CO[C@@H]3O[C@H](CO)[C@@H](O)[C@H](O)[C@H]3O)[C@@H](O)[C@H](O)[C@H]2O)[C@H](C)O[C@@H](O[C@H]2CC[C@@]3(C)[C@H](CC[C@@H]4[C@@H]3CC[C@]3(C)[C@@H](C5=CC(=O)OC5)[C@@H](OC(C)=O)C[C@]43O)C2)[C@@H]1OC(C)=O`, the pIC50 in the test on Vero was under 5.00; in the test with A549, 5.68; in the test with HT-29, 5.30; in the test with HeLa S3, 5.80.
On the same counts, the results for `CO[C@H]1[C@@H](O)[C@H](C)O[C@@H](O[C@H]2CC[C@@]3(C)[C@H](CC[C@@H]4[C@@H]3CC[C@]3(C)[C@@H](C5=CC(=O)OC5)[C@@H](OC(C)=O)C[C@]43O)C2)[C@@H]1OC(C)=O` are 6.52, 7.52, 7.00 and 7.00.
Turning to `CO[C@@H]1[C@@H](O)[C@H](O[C@H]2CC[C@@]3(C)[C@H](CC[C@@H]4[C@@H]3CC[C@]3(C)[C@@H](C5=CC(=O)OC5)[C@@H](OC(C)=O)C[C@]43O)C2)O[C@@H](C)[C@@H]1O[C@@H]1O[C@H](CO)[C@@H](O)[C@H](O)[C@H]1O`, the pIC50 was 6.22 in the test on Vero, 7.00 in the test on A549, 6.70 with HT-29 and 7.00 with HeLa S3.
Turning to `CO[C@@H]1[C@@H](O[C@@H]2O[C@H](CO)[C@@H](O)[C@H](O)[C@H]2O)[C@H](C)O[C@@H](O[C@H]2CC[C@@]3(C)[C@H](CC[C@@H]4[C@@H]3CC[C@]3(C)C(C5=CC(=O)OC5)=CC[C@]43O)C2)[C@@H]1OC(C)=O`, the pIC50 in the test with Vero, with A549, in the test on HT-29 and with HeLa S3 was under 5.00 each time.
With `CO[C@H]1[C@@H](O)[C@H](O[C@H]2CC[C@@]3(C)[C@H](CC[C@@H]4[C@@H]3CC[C@]3(C)[C@@H](C5=CC(=O)OC5)[C@@H](OC(C)=O)C[C@]43O)C2)O[C@@H](C)[C@@H]1O[C@@H]1O[C@H](CO)[C@@H](O)[C@H](O)[C@H]1O`, the pIC50 is 6.15 in the test on Vero, 7.00 in the test with A549, 6.70 in the test with HT-29 and 6.70 in the test on HeLa S3.
For `CO[C@@H]1[C@@H](O)[C@H](O[C@H]2CC[C@@]3(C)[C@H](CC[C@@H]4[C@@H]3CC[C@]3(C)[C@@H](C5=CC(=O)OC5)[C@@H](O)C[C@]43O)C2)O[C@@H](C)[C@@H]1O[C@@H]1O[C@H](CO)[C@@H](O)[C@H](O)[C@H]1O`, the pIC50 with Vero is under 5.00; in the test on A549, 5.42; in the test on HT-29 it was 5.19; in the test with HeLa S3, 5.17.
With `CO[C@@H]1[C@@H](O[C@@H]2O[C@H](CO)[C@@H](O)[C@H](O)[C@H]2O)[C@H](C)O[C@@H](O[C@H]2CC[C@@]3(C)[C@H](CC[C@@H]4[C@@H]3CC[C@]3(C)[C@@H](C5=CC(=O)OC5)[C@@H](OC(C)=O)C[C@]43O)C2)[C@@H]1OC(C)=O`, the pIC50 with Vero was 5.24; in the test on A549, 5.82; in the test with HT-29, 5.72; in the test on HeLa S3, 5.85.
On the same counts, the results for `CO[C@@H]1[C@@H](O)[C@H](O[C@H]2CC[C@@]3(C)[C@H](CC[C@@H]4[C@@H]3CC[C@]3(C)[C@@H](C5=CC(=O)OC5)[C@@H](OC(C)=O)C[C@]43O)C2)O[C@@H](C)[C@@H]1O[C@@H]1O[C@H](CO[C@@H]2O[C@H](CO)[C@@H](O)[C@H](O)[C@H]2O)[C@@H](O)[C@H](O)[C@H]1O` are 5.16, 5.92, 5.80 and 6.30.
On the same counts, the results for `COc1cccc2c1C(=O)c1c(O)c3c(c(O)c1C2=O)C[C@@](O)(C(=O)CO)C[C@@H]3O[C@H]1C[C@H](N)[C@H](O)[C@H](C)O1` [DOXORUBICIN] are 5.18, 5.30, 6.40 and over 7.00.
`CO[C@@H]1[C@@H](O)[C@H](O[C@H]2CC[C@@]3(C)[C@H](CC[C@@H]4[C@@H]3CC[C@]3(C)C(C5=CC(=O)OC5)=CC[C@]43O)C2)O[C@@H](C)[C@@H]1O[C@@H]1O[C@H](CO)[C@@H](O)[C@H](O)[C@H]1O`: the pIC50 in the test on Vero is 5.21; in the test with A549, 5.80; in the test with HT-29, 5.72; in the test with HeLa S3, 6.15.
Regarding `CO[C@@H]1[C@@H](O)[C@H](C)O[C@@H](O[C@H]2CC[C@@]3(C)[C@H](CC[C@@H]4[C@@H]3CC[C@]3(C)[C@@H](C5=CC(=O)OC5)[C@@H](OC(C)=O)C[C@]43O)C2)[C@@H]1OC(C)=O`, the pIC50 is 6.70 with Vero, 6.30 in the test with A549, 7.00 with HT-29 and 7.40 in the test on HeLa S3.
